Test results from ChEMBL document CHEMBL1165950, “Design and synthesis of new potent anticancer pyrazoles with high FLT3 kinase inhibitory selectivity” (Bioorg Med Chem, 2010).

How the values were obtained:
Assay type in all cases: functional
CAKI-1 = assay: Cytotoxicity against human Caki1 cells assessed as cell growth at 10 uM after 48 hrs by sulforhodamine B assay; details: CAKI-1, 48 h, read-out: Activity
[1] = Cytotoxicity against human Hs 578T cells assessed as cell growth at 1 uM after 48 hrs by sulforhodamine B assay; details: read-out: Activity
MDA-MB-468 = assay: Cytotoxicity against human MDA-MB-468 cells assessed as cell growth at 10 uM; details: read-out: Activity
In short: (§1)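 NCI-60 screen: cells grown in RPMI 1640 with 5% FBS and 2 mM L-glutamine, plated at 5000–40,000 cells/well according to doubling time, and preincubated 24 h at 37 °C, 5% CO2. The single 10 µM dose (DMSO stock) was added, then incubated 48 h. Cells were TCA-fixed and stained with 0.4% SRB, read at 515 nm, and growth % calculated against time-zero and control plates.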

UACC-257 [2] = assay: Cytotoxicity against human UACC257 cells assessed as cell growth at 0.01 uM after 48 hrs by sulforhodamine B assay; details: UACC-257, 48 h, read-out: Activity
A549 = assay: Cytotoxicity against human A549 cells assessed as cell growth at 1 uM after 48 hrs by sulforhodamine B assay; details: A549, 48 h, read-out: Activity
In short: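 NCI-60 five-dose screen. Cells were grown in RPMI 1640 with 5% FBS and 2 mM L-glutamine, plated at 5000–40,000 cells/well and preincubated for 24 h. Time-zero plates were TCA-fixed. DMSO-solubilized drug was added at five concentrations (10-fold or ½-log serial dilutions) for 48 h at 37 °C, 5% CO2. Cells were TCA-fixed, stained with 0.4% SRB and read at 515 nm. Percent growth used time-zero, control and test absorbances.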

T47D [3] = assay: Cytotoxicity against human T47D cells assessed as cell growth at 0.001 uM after 48 hrs by sulforhodamine B assay; details: read-out: Activity
NCI-H23 = assay: Growth inhibition of human NCI-H23 cells after 48 hrs by sulforhodamine B assay; details: NCI-H23, 48 h
In short: (§2)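 NCI 60-cell screen, five-dose mode. Cells grown in RPMI 1640 with 5% FBS and 2 mM L-glutamine and plated at 5000-40,000 cells/well according to doubling time. After 24 h preincubation, a Tz plate was TCA-fixed. Five concentrations (10-fold or 1/2 log dilutions) were applied for 48 h at 37 °C. SRB staining read at 515 nm. IC50 taken from [(Ti-Tz)/(C-Tz)]×100 = 50.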

SNB-19 = assay: Cytotoxicity against human SNB19 cells assessed as cell growth at 1 uM after 48 hrs by sulforhodamine B assay; details: SNB-19, 48 h, read-out: Activity
Malme-3M = assay: Cytotoxicity against human MALME-3M cells assessed as cell growth at 10 uM; details: read-out: Activity; in short: as §1
DU-145 = assay: Cytotoxicity against human DU145 cells assessed as cell growth at 1 uM after 48 hrs by sulforhodamine B assay; details: DU-145, 48 h, read-out: Activity
UACC-257 [4] = assay: Cytotoxicity against human UACC257 cells assessed as cell growth at 10 uM; details: read-out: Activity; in short: as §1
[5] = Growth inhibition of human Hs 578T cells after 48 hrs by sulforhodamine B assay; in short: as §2
SK-MEL-5 = assay: Growth inhibition of human SK-MEL-5 cells after 48 hrs by sulforhodamine B assay; details: SK-MEL-5, 48 h; in short: as §2
SK-OV-3 = assay: Cytotoxicity against human SKOV3 cells assessed as cell growth at 0.01 uM after 48 hrs by sulforhodamine B assay; details: SK-OV-3, 48 h, read-out: Activity
NCI/ADR-RES = assay: Cytotoxicity against human NCI/ADR-RES cells assessed as cell growth at 100 nM after 48 hrs by sulforhodamine B assay; details: read-out: Activity
HL-60(TB) = assay: Cytotoxicity against human HL-60(TB) cells assessed as cell growth at 0.001 uM after 48 hrs by sulforhodamine B assay; details: HL-60, 48 h, read-out: Activity
In short: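 NCI 60-cell panel. Cells are grown in RPMI 1640 with 5% FBS and 2 mM L-glutamine, seeded at 5000–40,000 cells/well according to doubling time, and preincubated 24 h. Time-zero plates are TCA-fixed. Compound from DMSO stock is given at five 10-fold or 1/2-log concentrations for 48 h at 37 °C, 5% CO2. Suspension cells are fixed with 80% TCA (final 16%) and SRB-stained, with absorbance at 515 nm. Percent growth is derived from Tz, control and test readings.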

OVCAR-8 = assay: Cytotoxicity against human OVCAR8 cells assessed as cell growth at 0.001 uM after 48 hrs by sulforhodamine B assay; details: OVCAR-8, 48 h, read-out: Activity
SF-539 = assay: Growth inhibition of human SF539 cells after 48 hrs by sulforhodamine B assay; details: SF-539, 48 h; in short: as §2
U-251 = assay: Cytotoxicity against human U251 cells assessed as cell growth at 0.01 uM after 48 hrs by sulforhodamine B assay; details: U-251, 48 h, read-out: Activity
T47D [6] = assay: Growth inhibition of human T47D cells after 48 hrs by sulforhodamine B assay; in short: as §2
COLO 205 = assay: Growth inhibition of human COLO205 cells after 48 hrs by sulforhodamine B assay; details: COLO 205, 48 h
In short: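 NCI five-dose SRB assay in RPMI 1640 with 5% FBS and 2 mM L-glutamine. Cells were preincubated 24 h, then exposed 48 h at 37 °C to five concentrations (10-fold or half-log serial dilutions from DMSO stocks). TCA fixation, SRB staining, and absorbance at 515 nm followed. IC50 was taken where [(Ti−Tz)/(C−Tz)]×100 = 50, with Tz as time-zero cell density.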

HCT-116 = assay: Cytotoxicity against human HCT116 cells assessed as cell growth at 10 uM; details: read-out: Activity
In short: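 Single-dose NCI-60 screen at 10 µM. Cells were grown in RPMI 1640 with 5% FBS and 2 mM L-glutamine, then treated for 48 h at 37 °C. Protein was measured by SRB staining with absorbance at 515 nm. Percentage growth was recorded, and inhibition percentage was calculated as 100 minus growth percentage.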

T47D [7] = assay: Cytotoxicity against human T47D cells assessed as cell growth at 100 nM after 48 hrs by sulforhodamine B assay; details: read-out: Activity
SR = assay: Cytotoxicity against human SR cells assessed as cell growth at 10 uM; details: read-out: Activity; in short: as §1
M14 = assay: Cytotoxicity against human M14 cells assessed as cell growth at 0.01 uM after 48 hrs by sulforhodamine B assay; details: M14, 48 h, read-out: Activity
EKVX = assay: Cytotoxicity against human EKVX cells assessed as cell growth at 100 nM after 48 hrs by sulforhodamine B assay; details: read-out: Activity
[8] = read-out: LC50 (the source's name)

COc1cc(C)cc(-c2c(-c3ccnc(-c4ccc(C(C)=O)cc4)c3)cnn2CC#N)c1
growth at 10 µM (CAKI-1): 25% | growth at 1 µM [1]: -23% | growth at 10 µM (MDA-MB-468): 26% | growth at 0.01 µM (UACC-257 [2]): 81% | growth at 1 µM (A549): 25% | growth at 0.001 µM (T47D [3]): 93% | GI50 (NCI-H23): 3.9 µM | TGI (NCI-H23): > 100 µM | CC50 (NCI-H23; [8]): > 100 µM | growth at 1 µM (SNB-19): 60% | growth at 10 µM (Malme-3M): 103% | growth at 1 µM (DU-145): 16% | growth at 10 µM (UACC-257 [4]): 92.8% | GI50 [5]: 1.68 µM | TGI [5]: 5.68 µM | CC50 [5, 8]: > 100 µM | GI50 (SK-MEL-5): 1.94 µM | TGI (SK-MEL-5): 4.96 µM | CC50 (SK-MEL-5; [8]): > 100 µM | growth at 0.01 µM (SK-OV-3): 98% | growth at 0.1 µM (NCI/ADR-RES): 83% | growth at 0.001 µM (HL-60(TB)): 101% | growth at 0.001 µM (OVCAR-8): 103% | GI50 (SF-539): 2.02 µM | TGI (SF-539): 4.66 µM | CC50 (SF-539; [8]): > 100 µM | growth at 0.01 µM (U-251): 89% | GI50 (T47D [6]): 2.42 µM | LC50 (T47D [6]): > 100 µM | TGI (T47D [6]): 8.02 µM | GI50 (COLO 205): 1.95 µM | TGI (COLO 205): 3.7 µM | CC50 (COLO 205; [8]): 7.02 µM | growth at 10 µM (HCT-116): 23.4% | growth at 0.1 µM (T47D [7]): 87% | growth at 10 µM (SR): 25% | growth at 0.01 µM (M14): 86% | growth at 0.1 µM (EKVX): 91%
